Reference: ChEMBL document CHEMBL3603816, “Synthetic Small Molecules Derived from Natural Vitamin K Homologues that Induce Selective Neuronal Differentiation of Neuronal Progenitor Cells” (2015)
Calls of active or inactive are those of the source. No cut-off for these calls is given here.

Assays:
Neuronal progenitor cell [1] = experiment: Induction of neuronal differentiation in mouse neuronal progenitor cells assessed as expression of Map2 at 1 uM treated for every second day for 4 days by immunofluorescence staining method; format: functional
In short: (§1)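 Neural stem/progenitor cells dissociated from embryonic day 14 mouse cerebrum. Cultured 24 h after seeding, then given 1 μM analogue every second day for 4 days. Immunofluorescence with Map2 (neurons, red) and Gfap (astrocytes, green), nuclei counterstained with DAPI. Imaged by confocal laser microscopy; the legend states staining after 48 h.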

Neuronal progenitor cell [2] = experiment: Induction of neuronal differentiation in mouse neuronal progenitor cells assessed as expression of Gfap at 1 uM treated for every second day for 4 days by immunofluorescence staining method; format: functional; in short: as §1
[3] = Induction of neuronal differentiation in mouse neuronal progenitor cells assessed as expression of Map2 at 1 uM treated for every second day for 4 days by real-time PCR method relative to control
Neuronal progenitor cell [4] = experiment: Induction of neuronal differentiation in mouse neuronal progenitor cells assessed as relative ratio of expression of Map2/Gfap mRNA at 1 uM treated for every second day for 4 days by RT-PCR analysis; format: functional
In short: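 E14 mouse cerebral progenitor cells, cultured 24 h, then treated with 1.0 × 10−6 M compound or ethanol for 4 days. mRNA extracted; Map2, Gfap and β-actin levels quantitated by real-time PCR, and the Map2/Gfap ratio calculated. Means of three independent experiments ± SD. Dunnett's t-test versus EtOH.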

Compound | Activity (Neuronal progenitor cell [1]) | Activity (Neuronal progenitor cell [2]) | fold change (FC) [3] | Activity (Neuronal progenitor cell [4])
C/C(=C\CO)CC/C=C(\C)Cc1cccc(C)c1 | Active | inactive |  | 
C/C(=C\CO)CC/C=C(\C)CC/C=C(\C)Cc1ccc(-c2ccccc2)cc1 | Active | inactive |  | 
CC1=C(C/C=C(\C)CC/C=C(\C)Cc2cccc3ccccc23)C(=O)c2ccccc2C1=O | Active | inactive | 1.5 | 
C/C(=C\CO)CC/C=C(\C)Cc1ccc(-c2ccccc2)cc1 | Active | inactive |  | 
CC(C)=CCC/C(C)=C/CC1=C(C)C(=O)c2ccccc2C1=O |  |  |  | Active
C/C(=C\CO)CC/C=C(\C)CC/C=C(\C)Cc1ccccc1 | Active | inactive |  | 
CC(C)=CCC/C(C)=C/CC/C(C)=C/CC1=C(C)C(=O)c2ccccc2C1=O |  |  |  | Active
CC1=C(C/C=C(\C)CC/C=C(\C)Cc2ccc(-c3ccccc3)cc2)C(=O)c2ccccc2C1=O | Active | inactive | 1.5 | 
CC1=C(C/C=C(\C)CC/C=C(\C)CC/C=C(\C)Cc2ccc3ccccc3c2)C(=O)c2ccccc2C1=O | Active | inactive | 1.5 | 
CC1=C(C/C=C(\C)CC/C=C(\C)Cc2cccc(C)c2)C(=O)c2ccccc2C1=O | Active | inactive | 1.5 | 
CC1=C(C/C=C(\C)CC/C=C(\C)CC/C=C(\C)Cc2cccc3ccccc23)C(=O)c2ccccc2C1=O | Active | inactive | 1.5 | 
CC1=C(C/C=C(\C)CC/C=C(\C)Cc2ccc3ccccc3c2)C(=O)c2ccccc2C1=O | inactive | inactive | 1.5 | 
C/C(=C\CO)CC/C=C(\C)Cc1cccc2ccccc12 | Active | inactive |  | 
C/C(=C\CO)CC/C=C(\C)CC/C=C(\C)Cc1cccc(C)c1 | Active | inactive |  | 
C/C(=C\CO)CC/C=C(\C)CC/C=C(\C)Cc1ccc2ccccc2c1 | Active | inactive |  | 
CC1=C(C/C=C(\C)CC/C=C(\C)CC/C=C(\C)Cc2ccc(-c3ccccc3)cc2)C(=O)c2ccccc2C1=O | Active | inactive | 1.5 | 
CC1=C(C/C=C(\C)CC/C=C(\C)CC/C=C(\C)Cc2cccc(C)c2)C(=O)c2ccccc2C1=O | Active | inactive | 1.5 | Active
CC1=C(C/C=C(\C)CC/C=C(\C)CC/C=C(\C)Cc2ccccc2)C(=O)c2ccccc2C1=O | Active | inactive | 1.5 | 
C/C(=C\CO)CC/C=C(\C)CC/C=C(\C)Cc1cccc2ccccc12 | Active | inactive |  | 
C/C(=C\CO)CC/C=C(\C)Cc1ccccc1 | Active | inactive |  | 
C/C(=C\CO)CC/C=C(\C)Cc1ccc2ccccc2c1 | Active | inactive |  | 
CC1=C(C/C=C(\C)CC/C=C(\C)Cc2ccccc2)C(=O)c2ccccc2C1=O | Active | inactive | 1.5 | 
